# Test results from ChEMBL document CHEMBL1671676, “In vitro activity of nemonoxacin, a novel nonfluorinated quinolone, against 2,440 clinical isolates” (2009).
# Assays:
# Assay type in all cases: functional
# Streptococcus pneumoniae [1] = experiment: Antibacterial activity against Streptococcus pneumoniae assessed as percent cumulative susceptible isolates at minimum inhibitory concentration of 2 ug/ml by CLSI broth microdilution method; set-up: scale not given: the % may be the effect or the level left
# Streptococcus pneumoniae [2] = experiment: Antibacterial activity against Streptococcus pneumoniae assessed as percent cumulative susceptible isolates at minimum inhibitory concentration of 8 ug/ml by CLSI broth microdilution method; set-up: scale not given: the % may be the effect or the level left
# Streptococcus pneumoniae [3] = experiment: Antibacterial activity against penicillin-resistant Streptococcus pneumoniae assessed as percent cumulative susceptible isolates at minimum inhibitory concentration of 1 ug/ml by CLSI broth microdilution method; set-up: scale not given: the % may be the effect or the level left
# Proteus mirabilis [4] = experiment: Antibacterial activity against Proteus mirabilis assessed as percent cumulative susceptible isolates at minimum inhibitory concentration of 8 ug/ml by CLSI broth microdilution method; set-up: scale not given: the % may be the effect or the level left
# [5] = tested on: Stenotrophomonas maltophilia; experiment: Antibacterial activity against Stenotrophomonas maltophilia assessed as percent cumulative susceptible isolates at minimum inhibitory concentration of 0.06 ug/ml by CLSI broth microdilution method; set-up: scale not given: the % may be the effect or the level left
# Acinetobacter baumannii = experiment: Antibacterial activity against Acinetobacter baumannii assessed as percent cumulative susceptible isolates at minimum inhibitory concentration of 0.06 ug/ml by CLSI broth microdilution method; set-up: scale not given: the % may be the effect or the level left
# Staphylococcus aureus [6] = experiment: Antibacterial activity against methicillin-resistant Staphylococcus aureus assessed as percent cumulative susceptible isolates at minimum inhibitory concentration of 8 ug/ml by CLSI broth microdilution method; set-up: scale not given: the % may be the effect or the level left
# Escherichia coli = experiment: Antibacterial activity against Escherichia coli assessed as percent cumulative susceptible isolates at minimum inhibitory concentration of 8 ug/ml by CLSI broth microdilution method; set-up: scale not given: the % may be the effect or the level left
# Proteus mirabilis [7] = experiment: Antibacterial activity against Proteus mirabilis assessed as percent cumulative susceptible isolates at minimum inhibitory concentration of […] by CLSI broth microdilution method; set-up: scale not given: the % may be the effect or the level left
# Proteus mirabilis [8] = experiment: Antibacterial activity against Proteus mirabilis assessed as percent cumulative susceptible isolates at minimum inhibitory concentration of 1 ug/ml by CLSI broth microdilution method; set-up: scale not given: the % may be the effect or the level left
# Proteus mirabilis [9] = experiment: Antibacterial activity against Proteus mirabilis assessed as percent cumulative susceptible isolates at minimum inhibitory concentration of 2 ug/ml by CLSI broth microdilution method; set-up: scale not given: the % may be the effect or the level left
# Enterococcus faecalis [10] = experiment: Antibacterial activity against Enterococcus faecalis assessed as percent cumulative susceptible isolates at minimum inhibitory concentration of 0.5 ug/ml by CLSI broth microdilution method; set-up: scale not given: the % may be the effect or the level left
# Enterococcus faecalis [11] = experiment: Antibacterial activity against Enterococcus faecalis assessed as percent cumulative susceptible isolates at minimum inhibitory concentration of 4 ug/ml by CLSI broth microdilution method; set-up: scale not given: the % may be the effect or the level left
# Enterococcus faecalis [12] = experiment: Antibacterial activity against Enterococcus faecalis assessed as percent cumulative susceptible isolates at minimum inhibitory concentration of 128 ug/ml by CLSI broth microdilution method; set-up: scale not given: the % may be the effect or the level left
# Staphylococcus aureus [13] = experiment: Antibacterial activity against methicillin-susceptible Staphylococcus aureus by CLSI M7-A7 broth microdilution method
# How it was run: (§1)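 Broth microdilution per CLSI guidelines on clinical isolates, using panels of doubling drug dilutions in cation-adjusted Mueller-Hinton broth with 5% lysed horse blood. MIC read per CLSI, and cumulative percentage of isolates inhibited at each concentration tabulated.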
# Streptococcus pneumoniae [14] = experiment: Antibacterial activity against penicillin-resistant Streptococcus pneumoniae by CLSI M7-A7 broth microdilution method; how it was run: as §1
# Enterococcus faecium [15] = experiment: Antibacterial activity against Enterococcus faecium by CLSI M7-A7 broth microdilution method
# [16] = tested on: Stenotrophomonas maltophilia; experiment: Antibacterial activity against Stenotrophomonas maltophilia by CLSI M7-A7 broth microdilution method
# [17] = Ratio of fAUC (0 to 24 hrs) in in vitro PK/PD model at 750 mg to MIC for Staphylococcus aureus
# [18] = Ratio of fAUC (0 to 24 hrs) in in vitro PK/PD model at 750 mg to MIC for Staphylococcus epidermidis
# [19] = Ratio of fAUC (0 to 24 hrs) in in vitro PK/PD model at 750 mg to MIC for Streptococcus pneumoniae
# [20] = Ratio of fAUC (0 to 24 hrs) in in vitro PK/PD model at 750 mg to MIC for penicillin-resistant Streptococcus pneumoniae
# Staphylococcus aureus [21] = experiment: Antibacterial activity against methicillin-susceptible Staphylococcus aureus assessed as percent cumulative susceptible isolates at minimum inhibitory concentration of 2 ug/ml by CLSI broth microdilution method; set-up: scale not given: the % may be the effect or the level left
# Proteus mirabilis [22] = experiment: Antibacterial activity against Proteus mirabilis assessed as percent cumulative susceptible isolates at minimum inhibitory concentration of 64 ug/ml by CLSI broth microdilution method; set-up: scale not given: the % may be the effect or the level left
# Staphylococcus aureus [23] = experiment: Antibacterial activity against methicillin-resistant Staphylococcus aureus assessed as percent cumulative susceptible isolates at minimum inhibitory concentration of 0.5 ug/ml by CLSI broth microdilution method; set-up: scale not given: the % may be the effect or the level left
# Enterococcus faecium [24] = experiment: Antibacterial activity against Enterococcus faecium assessed as percent cumulative susceptible isolates at minimum inhibitory concentration of 0.06 ug/ml by CLSI broth microdilution method; set-up: scale not given: the % may be the effect or the level left
# Enterococcus faecium [25] = experiment: Antibacterial activity against Enterococcus faecium assessed as percent cumulative susceptible isolates at minimum inhibitory concentration of […] by CLSI broth microdilution method; set-up: scale not given: the % may be the effect or the level left
# Klebsiella pneumoniae [26] = experiment: Antibacterial activity against Klebsiella pneumoniae assessed as percent cumulative susceptible isolates at minimum inhibitory concentration of 0.03 ug/ml by CLSI broth microdilution method; set-up: scale not given: the % may be the effect or the level left
# Klebsiella pneumoniae [27] = experiment: Antibacterial activity against Klebsiella pneumoniae assessed as percent cumulative susceptible isolates at minimum inhibitory concentration of 8 ug/ml by CLSI broth microdilution method; set-up: scale not given: the % may be the effect or the level left
# Klebsiella pneumoniae [28] = experiment: Antibacterial activity against Klebsiella pneumoniae assessed as percent cumulative susceptible isolates at minimum inhibitory concentration of 64 ug/ml by CLSI broth microdilution method; set-up: scale not given: the % may be the effect or the level left
# Klebsiella pneumoniae [29] = experiment: Antibacterial activity against Klebsiella pneumoniae assessed as percent cumulative susceptible isolates at minimum inhibitory concentration of 128 ug/ml by CLSI broth microdilution method; set-up: scale not given: the % may be the effect or the level left
# Klebsiella oxytoca = experiment: Antibacterial activity against Klebsiella oxytoca assessed as percent cumulative susceptible isolates at minimum inhibitory concentration of 0.5 ug/ml by CLSI broth microdilution method; set-up: scale not given: the % may be the effect or the level left
# How it was run: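 Clinical isolates tested by CLSI broth microdilution using 96-well panels of doubling drug dilutions in cation-adjusted Mueller-Hinton broth with 5% lysed horse blood. MIC was read from these panels. Panel quality control used CLSI ATCC strains, including S. pneumoniae 49619, S. aureus 29213, E. faecalis 29212 and E. coli 25922. Cumulative percentages of isolates were tabulated at each MIC.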
# Enterobacter cloacae = experiment: Antibacterial activity against Enterobacter cloacae assessed as percent cumulative susceptible isolates at minimum inhibitory concentration of 0.5 ug/ml by CLSI broth microdilution method; set-up: scale not given: the % may be the effect or the level left
# Staphylococcus aureus [30] = experiment: Antibacterial activity against non-levofloxacin susceptible Staphylococcus aureus assessed as percent cumulative susceptible isolates at minimum inhibitory concentration of 0.5 ug/ml by CLSI broth microdilution method; set-up: scale not given: the % may be the effect or the level left
# Staphylococcus aureus [31] = experiment: Antibacterial activity against non-levofloxacin susceptible Staphylococcus aureus assessed as percent cumulative susceptible isolates at minimum inhibitory concentration of 64 ug/ml by CLSI broth microdilution method; set-up: scale not given: the % may be the effect or the level left
# Staphylococcus aureus [32] = experiment: Antibacterial activity against hospital-associated methicillin-resistant Staphylococcus aureus assessed as percent cumulative susceptible isolates at minimum inhibitory concentration of […] by CLSI broth microdilution method; set-up: scale not given: the % may be the effect or the level left
# [33] = tested on: Staphylococcus epidermidis; experiment: Antibacterial activity against methicillin-susceptible Staphylococcus epidermidis assessed as percent cumulative susceptible isolates at minimum inhibitory concentration of 0.06 ug/ml by CLSI broth microdilution method; set-up: scale not given: the % may be the effect or the level left
compound,measurement,setting,value
C[C@H]1COc2c(N3CCN(C)CC3)c(F)cc3c(=O)c(C(=O)O)cn1c23.C[C@H]1COc2c(N3CCN(C)CC3)c(F)cc3c(=O)c(C(=O)O)cn1c23.O [LEVOFLOXACIN],Activity,Streptococcus pneumoniae [1],99.4%
same,Activity,Streptococcus pneumoniae [2],99.5%
same,Activity,Streptococcus pneumoniae [3],90.6%
same,Activity,Proteus mirabilis [4],97%
same,Activity,[5],3.8%
same,Activity,Acinetobacter baumannii,6.7%
same,Activity,Staphylococcus aureus [6],22.8%
same,Activity,Escherichia coli,78.5%
COc1c(N2C[C@@H](C)C[C@H](N)C2)ccc2c(=O)c(C(=O)O)cn(C3CC3)c12 [NEMONOXACIN],Activity,Proteus mirabilis [7],24.2%
same,Activity,Proteus mirabilis [8],75.8%
same,Activity,Proteus mirabilis [9],78.8%
same,Activity,Enterococcus faecalis [10],70.4%
same,Activity,Enterococcus faecalis [11],98.8%
same,Activity,Enterococcus faecalis [12],100%
same,MIC90,Staphylococcus aureus [13],0.12 µg/mL
same,MIC90,Streptococcus pneumoniae [14],0.03 µg/mL
same,MIC90,Enterococcus faecium [15],128 µg/mL
same,MIC90,[16],≥ 4 µg/mL
same,RatioAUC/MIC,[17],393
same,RatioAUC/MIC,[18],98
same,RatioAUC/MIC,[19],> 393
same,RatioAUC/MIC,[20],> 393
same,Activity,Staphylococcus aureus [21],96%
same,Activity,Proteus mirabilis [22],97%
same,Activity,Staphylococcus aureus [23],24.4%
same,Activity,Enterococcus faecium [24],7.9%
same,Activity,Enterococcus faecium [25],15.8%
same,Activity,Klebsiella pneumoniae [26],1%
same,Activity,Klebsiella pneumoniae [27],95%
same,Activity,Klebsiella pneumoniae [28],98.5%
same,Activity,Klebsiella pneumoniae [29],100%
same,Activity,Klebsiella oxytoca,96.9%
same,Activity,Enterobacter cloacae,90.3%
same,Activity,Staphylococcus aureus [30],19%
same,Activity,Staphylococcus aureus [31],100%
same,Activity,Staphylococcus aureus [32],2%
same,Activity,[33],58.1%
